We go through 13 compounds from ChEMBL document CHEMBL1157128, “Silica-supported fluoroboric acid (HBF(4)-SiO(2)) catalyzed highly productive synthesis of thiomorpholides as activators of l-asparaginase as well as the antioxidant agent” (Bioorg Med Chem, 2010).

Molecules are shown by their SMILES. Active and inactive are the calls of the source. The rule behind the calls is not given here.

Assay [1] deals with Radical scavenging activity. The assay can be described thus: Antioxidant activity assessed as DPPH free radical scavenging activity at 1 mM/ml after 30 mins. The format is functional. Summed up: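 DPPH scavenging assay. 1 mM compound stock was mixed with DPPH in methanol (0.5 mL, 0.3 mM) in a 3 mL total mixture and left at room temperature for 30 min. Absorbance was read at 520 nm. Percent activity was calculated as [1 − OD test/OD control] × 100. BHA served as standard.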

The subject of assay [2] is L-asparaginase (Erwinia carotovora). The assay can be described thus: Ratio of Vmax to Km for Erwinia carotovora L-asparaginase by Lineweaver-Burke plot. To be noted: Pectobacterium carotovorum.
Assay [3] has the same test system. As to the kind of experiment: Binding affinity to Erwinia carotovora L-asparaginase by spectrophotometry. To be noted: Pectobacterium carotovorum.

For the compound `S=C(Cc1ccc2ccccc2c1)N1CCOCC1`, the Activity in assay [1] came to 0%.

As for `O=[N+]([O-])c1ccc(CC(=S)N2CCOCC2)cc1`, in assay [1], the Activity came out at 0%. Same read-out and setting: the same measure for `Cc1ccc(CC(=S)N2CCOCC2)cc1`: 21.6%. Still for that read-out and setting: the same measure for `S=C(CCCc1ccccc1)N1CCOCC1`: 0%; for `S=C(Cc1ccco1)N1CCOCC1`: 0%. Take `COc1ccc(CC(=S)N2CCOCC2)cc1`: the Vmax/Km in assay [2] came to 6.25. The Activity in assay [1] was 24.3%. Also, in assay [3], the result was Active and the KA was found to be 0.0851 µM. As for `S=C(Cc1ccc(Br)cc1)N1CCOCC1`, the Activity in assay [1] was found to be 0%. In the case of `COc1ccc(CC(=S)N2CCOCC2)cc1OC`, the Vmax/Km in assay [2] turned out to be 13.3. Further, the Activity in assay [1] was determined as 32.6%. Besides, in assay [3], the outcome was Active and the KA came to 0.985 µM.

In the case of `S=C(Cc1ccc(OCc2ccccc2)cc1)N1CCOCC1`, the Activity in assay [1] was 25.9%. For the compound `Oc1ccccc1CC(=S)N1CCOCC1`, the Vmax/Km in assay [2] stood at 4.04. Moreover, in assay [1], the Activity is 36.1%. The compound also showed a KA in assay [3] of 0.625 µM.

For the compound `S=C(Cc1ccccc1)N1CCOCC1`, the Activity in assay [1] was determined as 24.3%. On the same count and under the same terms, the same measure for `Nc1ccccc1CC(=S)N1CCOCC1`: 0%; for `COc1ccc(O)c(C(C)(C)C)c1.COc1ccc(O)cc1C(C)(C)C`: 72.3%.
